Experimental data as given in ChEMBL document CHEMBL1152968, “Phenylethanoid and lignan glycosides from polar extracts of Lantana, a genus of verbenaceous plants widely used in traditional herbal therapies” (J Nat Prod, 2009).
The source made the active and inactive calls.

Columns and labels:
Type in all cases: functional, cell-based
[1] = tested on: HL-60; test: Cytotoxicity against human HL60 cells at 10 uM after 48 hrs by fluorescent microplate assay
Procedure, shortened: (§1)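 Cells were seeded in 96-well plates in RPMI 1640 with 10% fetal calf serum and 10 units/mL penicillin-streptomycin. They were then cultured 24 h at 37 °C in humidified 5% CO2 before treatment. Compounds were added dissolved in DMSO, and the read-out was cell viability.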

[2] = tested on: K562; test: Cytotoxicity against human K562 cells at 10 uM after 48 hrs by fluorescent microplate assay; procedure, shortened: as §1
[3] = tested on: U-937; test: Cytotoxicity against human U937 cells at 10 uM after 48 hrs by fluorescent microplate assay; procedure, shortened: as §1
[4] = tested on: CCRF-CEM; test: Cytotoxicity against human CEM cells at 10 uM after 48 hrs by fluorescent microplate assay; procedure, shortened: as §1
[5] = tested on: KG-1; test: Cytotoxicity against human KG1 cells at 10 uM after 48 hrs by fluorescent microplate assay; procedure, shortened: as §1
[6] = tested on: Jurkat; test: Cytotoxicity against human Jurkat cells at 10 uM after 48 hrs by fluorescent microplate assay; procedure, shortened: as §1
[7] = tested on: U-266; test: Cytotoxicity against human U266 cells at 10 uM after 48 hrs by fluorescent microplate assay; procedure, shortened: as §1
[8] = tested on: NCI-H929; test: Cytotoxicity against human NCI-H929 cells at 10 uM after 48 hrs by fluorescent microplate assay; procedure, shortened: as §1

Measured: Activity

O=C(/C=C/c1ccc(O)c(O)c1)O[C@H]1[C@H](O[C@@H]2OC[C@](O)(CO)[C@H]2O)[C@@H](O)[C@H](OCCc2ccc(O)c(O)c2)O[C@@H]1CO[C@@H]1OC[C@H](O[C@@H]2OC[C@](O)(CO)[C@H]2O)[C@H](O)[C@H]1O
inactive: all assays above

COc1cc([C@H]2Oc3c(OC)cc([C@H](O)[C@H](O)CO[C@@H]4O[C@H](CO)[C@@H](O)[C@H](O)[C@H]4O)cc3[C@@H]2CO)ccc1O
inactive: all assays above
